Bioassay records deposited in PubChem BioAssay by Broad Institute.
FN deposition inh – fibronectin deposition inhibition. AH1F fibroblasts, Alexa488-fibronectin deposition fluorescence, overnight. inhibition, % at 12.6 µM. hit rate 0.086% among 350,000;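 active means mean inhibition across replicates of 30% or more, regardless of how many single replicates reach that level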
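Test system: AH1F fibroblast monolayer depositing Alexa488-labelled fibronectin into matrix. Input: 10000 cells per well. Technique: fluorescence, ex 485 nm, em 525 nm. Buffer or medium: DMEM plus 2% serum, read in PBS. Timing: 1 h cell adhesion before compound, then overnight fibronectin incubation. Compound: single dose, pinned. Read-out basis: inhibition from reduced deposited-fibronectin fluorescence.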
EWS-Fli block – inhibitors of EWS/Fli oncoprotein transcriptional activity; A673 NR0B1-luciferase reporter, viability-normalised; inhibition, % at 12.6 µM; hit rate 0.67% among 350,000; AID 651661;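 active means mean inhibition of at least 50% after viability correction, with every replicate also passing that limit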;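 further: firefly luciferase signal divided by Alamar Blue viability fluorescence both relative to DMSO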
FGF22 binding – FGF22 (human) thermal shift binding. Q9HCT0. activity (Tm shift, normalised), % at 9.99 µM. recombinant FGF22 thermal shift, SYPRO orange fluorescence; percent of sucrose octasulfate shift, DMSO zero. AID 651658. hit rate 1.5% among 340,000;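 active means mean Tm shift, scaled 0 neutral to 100 positive control, at about 1.3% or above, every replicate too, limit read from the data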
Target sequence (Q9HCT0 whole entry, looked up): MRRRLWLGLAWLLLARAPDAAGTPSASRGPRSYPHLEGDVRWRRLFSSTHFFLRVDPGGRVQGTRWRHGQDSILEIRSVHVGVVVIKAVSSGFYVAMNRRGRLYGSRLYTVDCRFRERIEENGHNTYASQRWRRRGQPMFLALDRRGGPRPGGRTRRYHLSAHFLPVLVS
PAX8 reporter – PAX8 transcriptional activity inhibition; hit rate 1.2% among 360,000; inhibition, % at 12.6 µM; RMG-I TPO-luciferase reporter, SteadyGlo, 24 h;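 active means mean replicate inhibition at least 60% with every replicate also reaching 60%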;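 further: luciferase light reporting Pax8 driven TPO promoter activity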
PGC1a acetyl inh – modulators of PGC1a acetylation | U2OS PGC1a acetylation, AlphaScreen anti-acetyl-lysine; with virally co-expressed GCN5 acetyltransferase | inhibition, % at 15.6 µM | hit rate 0.17% among 350,000 | AID 651687;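 active means every replicate shows inhibition of at least 40%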
Env fusion inh – HIV envelope-mediated fusion inhibition. HeLa-JRFL Env/CEM21 cell fusion, luciferase. inhibition, % at 12.3 µM. hit rate 1.1% among 360,000;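 active means mean replicate inhibition score of at least 50 and every replicate individually at or above 50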
Large screens that a line does not name were inactive. In the library only some 3.1% were active in any assay of this set; here they are far more common.

C[C@H]1CN([C@@H](C)CO)C(=O)c2cc(NS(C)(=O)=O)ccc2O[C@@H]1CN(C)C(=O)Nc1ccc(F)cc1	none (no result: FN deposition inh, Env fusion inh)
Cc1ccc(-c2c[n+]3c(n2-c2ccccc2)SCC3)cc1	Env fusion inh 59
COc1cc([N+](=O)[O-])ccc1NC(=O)Nc1cnccn1	Env fusion inh 57.5 (no result: FN deposition inh, EWS-Fli block)
C[C@H]1CN([C@@H](C)CO)C(=O)c2cccc(NC(=O)c3nc4ccccc4s3)c2O[C@@H]1CN(C)Cc1ccncc1	none (no result: FN deposition inh, Env fusion inh)
Cc1cc(C)nc(N/N=C/c2cccc3ccccc23)n1	PAX8 reporter 82.2 (no result: PGC1a acetyl inh, Env fusion inh)
C[C@@H]1CCCCO[C@H](CN(C)Cc2ccncc2)[C@H](C)CN([C@H](C)CO)C(=O)c2cc(NS(=O)(=O)c3ccccc3)ccc2O1	none
COC(=O)C[C@@H]1CC[C@H]2[C@@H](COc3ccc(NC(=O)Nc4cccc(C)c4)cc3C(=O)N2C)O1	none
O=C(N/N=C\c1c(O)ccc2ccccc12)c1cncc(Br)c1	PAX8 reporter 65.2 (no result: PGC1a acetyl inh)
C/C(=N\NC(=O)c1cccc(N/N=C(\C)c2ccco2)c1)c1ccco1	none (no result: PGC1a acetyl inh)
CC(Oc1ccc(Cl)cc1Cl)C(=O)NNC(=O)c1cccnc1 (centres undefined)	none
C/C(=N\NC(=O)CC#N)c1ccc(Oc2ccccc2)cc1	FGF22 binding 44
O=C1CSC(c2ccccc2)N1Nc1nc(N2CCOCC2)nc(N2CCOCC2)n1 (centres undefined)	FGF22 binding 43.4
COc1ccc(-c2cnc3nc(/N=C/N(C)C)nn3c2/N=C/N(C)C)cc1	FGF22 binding 43.0
COc1cccc(C(=O)Nc2ccc3c(c2)C(=O)N(C)C[C@@H](OC)[C@@H](C)CN(CCc2ccccc2)[C@@H](C)CO3)c1	none
C[C@@H]1CN([C@@H](C)CO)C(=O)Cc2cc(NC(=O)Nc3cccc4ccccc34)ccc2O[C@H]1CN(C)Cc1ccncc1	FGF22 binding 2.4 (no result: FN deposition inh, EWS-Fli block)
C/C=C/c1cnc2c(c1)C(=O)N([C@@H](C)CO)C[C@H](C)[C@@H](CN(C)C(=O)Nc1ccc(F)cc1)O2	none
COc1cccc(-c2ccc3c(c2)[C@H]2[C@H](CCN2S(=O)(=O)c2ccccc2OC)[C@@H](CO)N3C)c1	PAX8 reporter 92 (no result: Env fusion inh)
O=C(O)[C@H](Cc1ccccc1)N1C(=O)c2c(Cl)c(Cl)c(Cl)c(Cl)c2C1=O	FGF22 binding 5.8 (no result: PGC1a acetyl inh)
C[C@@H]1CN([C@H](C)CO)C(=O)c2cccc(NC(=O)c3cnccn3)c2O[C@H]1CN(C)S(=O)(=O)c1cccs1	none (no result: PAX8 reporter)
CCOc1ccc(NC2c3ccccc3C(=O)N2Cc2ccc3c(c2)OCO3)cc1 (centres undefined)	none
NC(c1csc(NC(=O)Nc2cccc(Cl)c2)n1)c1ccccc1Cl (centres undefined)	Env fusion inh 75.6
N#Cc1ccc(NC(=O)Nc2ccc(Oc3ccc(NC(=O)Nc4ccc(C#N)cc4)cc3)cc2)cc1	PAX8 reporter 73, Env fusion inh 64
Nc1ncnc(N2CCc3ccccc32)c1[N+](=O)[O-]	Env fusion inh 67
O=C1CSCN1c1ccc(Cl)c(Cl)c1	FGF22 binding 43 (no result: PGC1a acetyl inh)
CN(C)S(=O)(=O)c1cccc(C(=O)OCC(=O)Nc2sccc2C(N)=O)c1	Env fusion inh inconclusive (no result: EWS-Fli block, FGF22 binding, PAX8 reporter)
O=C(Nc1cccc(F)c1)c1ccc(-c2ccccc2C(F)(F)F)o1	none (no result: PGC1a acetyl inh)
Cc1cc(C(=O)Nc2ccc3c(c2)C(=O)N(C)[C@H]2CC[C@H](CC(=O)NCc4ccc(-c5ccccc5)cc4)O[C@H]2CO3)no1	Env fusion inh inconclusive (no result: PGC1a acetyl inh)
Cc1c(CCOC(=O)C23CC4CC(CC(C)(C4)C2)C3)sc[n+]1CC(=O)c1ccccc1	Env fusion inh 82 (no result: PGC1a acetyl inh)
COc1ccc(CCN2C(=O)CN(Cc3ccccc3)CC2=O)cc1OC	none (no result: PGC1a acetyl inh)
COc1ccc(C2c3ccc4ccccc4c3Oc3ncn(CCCN(C)C)c(=N)c32)cc1 (centres undefined)	EWS-Fli block 63
COC(=O)[C@]12C[C@H](CC(=O)NCc3cccc4ccccc34)C(=O)N(Cc3ccc4c(c3)OCO4)C1=C[C@H](C(C)(C)C)O[C@@H]2C	Env fusion inh 56 (no result: PGC1a acetyl inh)
CSc1nc2ccccc2n1Cc1cccc(F)c1	none (no result: FN deposition inh, EWS-Fli block, FGF22 binding, PAX8 reporter, Env fusion inh)
C[C@H]1CCCCO[C@@H](CN(C)C(=O)C2CCCCC2)[C@@H](C)CN([C@@H](C)CO)C(=O)c2cc(NC(=O)C3CCCCC3)ccc2O1	none (no result: FN deposition inh)
CCCCC(=O)Nc1ccc(NC(=O)c2cccs2)cn1	PGC1a acetyl inh 49 (no result: FN deposition inh, EWS-Fli block, FGF22 binding, PAX8 reporter, Env fusion inh)
O=c1c(Br)ccc(Br)cc1Br	FN deposition inh 36.4, PAX8 reporter 117.7 (no result: PGC1a acetyl inh)
CCn1ccnc1CNCc1cn(-c2cc(C)ccc2C)nc1-c1ccccc1	FGF22 binding 43.1 (no result: PGC1a acetyl inh)
